Source: ChEMBL document CHEMBL2407075, “Sulphonamido-quinoxalines: search for anticancer agent” (Eur J Med Chem, 2013)

Tests used:
Type in all cases: functional
[1] = system: A498; assay: Growth inhibition of human A498 cells assessed as cell growth at 10^-4 M after 48 hrs by sulforhodamine B assay; conditions: A498, 48 h, read-out: Activity
How it was run: (§1)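 Five-dose NCI-60 run (0.01, 0.1, 1, 10 and 100 µM, as 10-fold dilutions from a DMSO stock made at 400× the top final level). Cells were grown in RPMI 1640 with 5% FBS and 2 mM glutamine and plated for 24 h. They were then exposed for 48 h at 37 °C and 5% CO2. TCA fixation was followed by SRB staining with A515 read-out. Percent growth was taken relative to time-zero and control plates.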

[2] = system: NCI-H522; assay: Growth inhibition of human NCI-H522 cells assessed as cell growth at 10^-6 M after 48 hrs by sulforhodamine B assay; conditions: NCI-H522, 48 h, read-out: Activity
[3] = system: OVCAR-5; assay: Growth inhibition of human OVCAR5 cells assessed as cell growth at 10^-4 M after 48 hrs by sulforhodamine B assay; conditions: OVCAR-5, 48 h, read-out: Activity
[4] = system: K562; assay: Growth inhibition of human K562 cells assessed as cell growth at 10^-7 M after 48 hrs by sulforhodamine B assay; conditions: K562, 48 h, read-out: Activity
[5] = system: 786-0; assay: Growth inhibition of human 786-0 cells assessed as cell growth at 10^-7 M after 48 hrs by sulforhodamine B assay; conditions: 786-0, 48 h, read-out: Activity; how it was run: as §1
[6] = system: RXF 393; assay: Growth inhibition of human RXF393 cells assessed as cell growth at 10^-6 M after 48 hrs by sulforhodamine B assay; conditions: RXF 393, 48 h, read-out: Activity
[7] = system: SW-620; assay: Growth inhibition of human SW620 cells assessed as cell growth at 10^-5 M after 48 hrs by sulforhodamine B assay; conditions: SW-620, 48 h, read-out: Activity
[8] = system: NCI-H226; assay: Growth inhibition of human NCI-H226 cells assessed as cell growth at 10^-4 M after 48 hrs by sulforhodamine B assay; conditions: NCI-H226, 48 h, read-out: Activity
[9] = system: K562; assay: Growth inhibition of human K562 cells assessed as cell growth at 10^-6 M after 48 hrs by sulforhodamine B assay; conditions: K562, 48 h, read-out: Activity
[10] = system: SNB-75; assay: Growth inhibition of human SNB75 cells after 48 hrs by sulforhodamine B assay; conditions: SNB-75, 48 h; for CC50: read-out: LC50 (the source's name)
How it was run: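 Five-dose NCI 60 screen at 0.01, 0.1, 1, 10 and 100 µM, 48 h exposure after 24 h preincubation, in RPMI 1640 with 5% FBS and 2 mM glutamine. Fixed with TCA (10% final for adherent cells, 16% for suspension cells), stained with SRB, A515 read. Percent growth uses time-zero (Tz), control and treated plates. GI50, TGI and LC50 are read from the dose-response curves.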

[11] = system: SF-268; assay: Growth inhibition of human SF268 cells after 48 hrs by sulforhodamine B assay; conditions: SF-268, 48 h; for CC50: read-out: LC50 (the source's name)
How it was run: (§2)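 Adherent cells in RPMI 1640 with 5% FBS and 2 mM L-glutamine were plated at 5000–40,000 cells/well and grown 24 h. Five concentrations (0.01–100 µM, DMSO stock) were added for 48 h at 37 °C. Cells were fixed with cold TCA (10% final) and stained with SRB, read at 515 nm. GI50 came from log concentration–growth curves against time-zero and control plates.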

[12] = system: 786-0; assay: Growth inhibition of human 786-0 cells assessed as cell growth at 10^-6 M after 48 hrs by sulforhodamine B assay; conditions: 786-0, 48 h, read-out: Activity; how it was run: as §1
[13] = system: SR; assay: Growth inhibition of human SR cells assessed as cell growth at 10^-7 M after 48 hrs by sulforhodamine B assay; conditions: read-out: Activity
[14] = system: MDA-MB-435; assay: Growth inhibition of human MDA-MB-435 cells assessed as cell growth at 10^-4 M after 48 hrs by sulforhodamine B assay; conditions: MDA-MB-435, 48 h, read-out: Activity
[15] = Growth inhibition of human EKVX cells assessed as cell growth at 10^-5 M after 48 hrs by sulforhodamine B assay; conditions: read-out: Activity
How it was run: (§3)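 Five-dose screen at NCI. Cells in RPMI 1640 with 5% FBS and 2 mM L-glutamine, seeded at 5000–40,000 cells/well and grown 24 h at 37 °C, 5% CO2 before dosing, with time-zero plates TCA-fixed. Drug diluted from DMSO stock to 0.01, 0.1, 1, 10 and 100 µM final, 48 h. Cells fixed with cold TCA (10% final), stained with 0.4% SRB and read at 515 nm. Percent growth from Tz, control and test absorbances; GI50, TGI and LC50 from dose-response curves.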

[16] = system: PC-3; assay: Growth inhibition of human PC3 cells after 48 hrs by sulforhodamine B assay; conditions: PC-3, 48 h; for CC50: read-out: LC50 (the source's name); how it was run: as §2
[17] = system: UACC-257; assay: Growth inhibition of human UACC257 cells assessed as cell growth at 10^-4 M after 48 hrs by sulforhodamine B assay; conditions: UACC-257, 48 h, read-out: Activity
[18] = system: OVCAR-4; assay: Growth inhibition of human OVCAR4 cells assessed as cell growth at 10^-6 M after 48 hrs by sulforhodamine B assay; conditions: OVCAR-4, 48 h, read-out: Activity
[19] = system: CAKI-1; assay: Growth inhibition of human CAKI-1 cells assessed as cell growth at 10^-5 M after 48 hrs by sulforhodamine B assay; conditions: CAKI-1, 48 h, read-out: Activity; how it was run: as §1
[20] = system: HCT-116; assay: Growth inhibition of human HCT116 cells assessed as cell growth at 10^-8 M after 48 hrs by sulforhodamine B assay; conditions: HCT-116, 48 h, read-out: Activity; how it was run: as §3
[21] = system: HOP-62; assay: Growth inhibition of human HOP62 cells after 48 hrs by sulforhodamine B assay; conditions: HOP-62, 48 h; for CC50: read-out: LC50 (the source's name); how it was run: as §3
[22] = system: SK-MEL-28; assay: Growth inhibition of human SK-MEL-28 cells assessed as cell growth at 10^-6 M after 48 hrs by sulforhodamine B assay; conditions: SK-MEL-28, 48 h, read-out: Activity
[23] = system: KM12; assay: Growth inhibition of human KM12 cells after 48 hrs by sulforhodamine B assay; conditions: KM12, 48 h; for CC50: read-out: LC50 (the source's name); how it was run: as §2
[24] = system: CAKI-1; assay: Growth inhibition of human CAKI-1 cells assessed as cell growth at 10^-8 M after 48 hrs by sulforhodamine B assay; conditions: CAKI-1, 48 h, read-out: Activity; how it was run: as §1
[25] = system: MCF7; assay: Growth inhibition of human MCF7 cells assessed as cell growth at 10^-5 M after 48 hrs by sulforhodamine B assay; conditions: MCF7, 48 h, read-out: Activity
[26] = system: HT-29; assay: Growth inhibition of human HT-29 cells assessed as cell growth at 10^-5 M after 48 hrs by sulforhodamine B assay; conditions: HT-29, 48 h, read-out: Activity; how it was run: as §3
[27] = system: SNB-19; assay: Growth inhibition of human SNB19 cells assessed as cell growth at 10^-5 M after 48 hrs by sulforhodamine B assay; conditions: SNB-19, 48 h, read-out: Activity
[28] = system: TK-10; assay: Growth inhibition of human TK10 cells assessed as cell growth at 10^-4 M after 48 hrs by sulforhodamine B assay; conditions: TK-10, 48 h, read-out: Activity

O=S(=O)(Nc1ccc(Cl)cc1)c1ccc2nc(-c3ccccc3)c(-c3ccccc3)nc2c1
growth at 100 µM [1]: 61%
growth at 1 µM [2]: 88%
growth at 100 µM [3]: 90%
growth at 0.1 µM [4]: 98%
growth at 0.1 µM [5]: 88%
growth at 1 µM [6]: 98%
growth at 10 µM [7]: 14%
growth at 100 µM [8]: 73%
growth at 1 µM [9]: 95%
GI50 [10]: 2.12 µM
TGI [10]: > 100 µM
CC50 [10]: > 100 µM
TGI [11]: > 100 µM
CC50 [11]: > 100 µM
growth at 1 µM [12]: 93%
growth at 0.1 µM [13]: 88%
growth at 100 µM [14]: 76%
growth at 10 µM [15]: -7%
GI50 [16]: 1.47 µM
CC50 [16]: > 100 µM
growth at 100 µM [17]: 67%
growth at 1 µM [18]: 76%
growth at 10 µM [19]: -35%
growth at 0.01 µM [20]: 96%
GI50 [21]: 3.95 µM
TGI [21]: > 100 µM
CC50 [21]: > 100 µM
growth at 1 µM [22]: 91%
TGI [23]: > 100 µM
CC50 [23]: > 100 µM
growth at 0.01 µM [24]: 87%
growth at 10 µM [25]: -16%
growth at 10 µM [26]: -55%
growth at 10 µM [27]: 17%
growth at 100 µM [28]: 86%

O=S(=O)(Nc1ccccn1)c1ccc2nc(-c3ccccc3)c(-c3ccccc3)nc2c1
growth at 100 µM [1]: 49%
growth at 1 µM [2]: 74%
growth at 100 µM [3]: 99%
growth at 0.1 µM [4]: 99%
growth at 0.1 µM [5]: 92%
growth at 1 µM [6]: 96%
growth at 10 µM [7]: 14%
growth at 100 µM [8]: 70%
growth at 1 µM [9]: 82%
GI50 [10]: 2.23 µM
TGI [10]: > 100 µM
CC50 [10]: > 100 µM
TGI [11]: > 100 µM
CC50 [11]: > 100 µM
growth at 1 µM [12]: 96%
growth at 0.1 µM [13]: 89%
growth at 100 µM [14]: 76%
growth at 10 µM [15]: -2%
GI50 [16]: 1.39 µM
CC50 [16]: > 100 µM
growth at 100 µM [17]: 53%
growth at 1 µM [18]: 82%
growth at 10 µM [19]: -11%
growth at 0.01 µM [20]: 97%
GI50 [21]: 4.54 µM
TGI [21]: > 100 µM
CC50 [21]: > 100 µM
growth at 1 µM [22]: 96%
TGI [23]: > 100 µM
CC50 [23]: > 100 µM
growth at 0.01 µM [24]: 91%
growth at 10 µM [25]: -22%
growth at 10 µM [26]: -37%
growth at 10 µM [27]: 17%
growth at 100 µM [28]: 54%
